Test results: paper PMC2193507 (The Journal of Experimental Medicine, 2001)

Legend:
[1] = Isoaspartyl content of peptides; type: physicochemical; conditions: tested at 250 pmol
Method in brief: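 Isoaspartate quantified by radiolabelled methyl incorporation using protein isoaspartyl methyltransferase and S-adenosyl-L-[methyl-3H]methionine, following the ISOQUANT kit protocol. Each peptide preparation was tested at 250 pmol. The manufacturer's standard gave an estimated 1,754 cpm per pmol. Batches had been stored frozen or at 4°C.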

type A T cells = assay: Type A T cell hybridomas, recognition; type: cell-based; conditions: all type A T cells in Table 1
Method in brief: (§1)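 IL-2 release assay: I-Ak-expressing M12.C3.F6 B lymphoma cells (5 × 104) were incubated with T cell hybridomas (5 × 104) and decreasing doses of antigen (native HEL or HEL 48–61 peptide) in MEM with 10% FCS for 18 h. Supernatants went to IL-2-dependent CTLL-2 cells cultured 40 h, with [3H]thymidine for the last 24 h.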

type B T cells = assay: Type B T cell hybridomas, recognition; type: cell-based; conditions: none of the type B triggered up to the value
Method in brief: as §1

T cell proliferation = conditions: in words; cited from earlier work
[2] = batch RD (7/00), tryptic peptide from HEL
[3] = batch Abbt (6/98), commercial source

Substance 46–61: tryptic peptide from HEL has a percentage of isoaspartyl [1, 2] of 0.9% and a pmol of isoaspartyl [1, 2] of 2.1 pmol.

In the case of “48–63: HEL peptide 48–63, batches 1387 and Abbt (commercial source) (DGSTDYGILQINSRWW; UniProt P00698 66-81, looked up, fragment)”, the percentage of isoaspartyl ([1]; batch 1387 (8/99)) is reported as 0.1%, the pmol of isoaspartyl ([1]; batch 1387 (8/99)) is reported as 0.3 pmol and the percentage of isoaspartyl [1, 3] is reported as 0 (0%). For the same substance, the pmol of isoaspartyl [1, 3] was 0 (0%) pmol.

In the case of “HEL: HEL was purchased from Sigma-Aldrich”, the “HEL concentration triggering all type A T cells” value (type A T cells) is reported as about 0.1 µM and the “HEL concentration up to which none of the type B T cells were triggered” value (type B T cells) is reported as over 10 µM.

For “murine cytochrome c peptide, residues 90–104: murine cytochrome c peptide, residues 90–104 (ERADLIAYLKKATNE; UniProt P62897 91-105, looked up, fragment)”, the “T cell proliferation after immunization of mice” value (T cell proliferation) is listed as “did not trigger T cell proliferation”.
